Tests used:
Assay type in all cases: ADME
[1] = target: Cytochrome P450 2C8 (Homo sapiens, UniProt P10632); experiment: Reversible inhibition of human CYP2C8 paclitaxel 6alpha-hydroxylase activity
Procedure, shortened: (§1)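 Reversible IC50 with pooled HLM or recombinant CYP3A7 (with POR and b5), protein 0.010–0.10 mg/ml depending on isoform. Probe substrate at its experimentally derived KM. Metabolite formation measured by LC/MS/MS. IC50 determinations run in duplicate.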

[2] = target: Cytochrome P450 2C19 (Homo sapiens, UniProt P33261); experiment: Reversible inhibition of human CYP2C19 S-mephenytoin 4'-hydroxylase activity; procedure, shortened: as §1
[3] = target: Cytochrome P450 3A4 (Homo sapiens, UniProt P08684); experiment: Reversible inhibition of testosterone 6beta-hydroxylase activity of human recombinant CYP3A4 in presence of human P450 oxidoreductase and b5
Procedure, shortened: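 IC50 was measured with baculovirus-expressed CYP3A4 plus POR and cytochrome b5 (P450:reductase:b5 1:5:7), with substrate at its experimentally derived KM, in duplicate. Enzyme was 0.010 mg/ml for midazolam 1'-hydroxylation and 0.020 mg/ml for testosterone 6β-hydroxylation.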

[4] = target: Cytochrome P450 3A5 (Homo sapiens, UniProt P20815); experiment: Inhibition of testosterone 6beta-hydroxylase activity of human recombinant CYP3A5 in presence of human P450 oxidoreductase and b5 assessed as decrease in enzyme activity preincubated for 30 mins by LC-MS/MS analysis
Procedure, shortened: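 rCYP3A5 with POR and b5 (0.010 mg/ml for midazolam, 0.020 mg/ml for testosterone) preincubated 30 min at 37°C with 2 µM inhibitor, ±NADPH (1.3 mM), N=2. Mixture then diluted 10-fold into probe substrate at ~KM at 37°C. Activity expressed as percent of control remaining, reported as decrease in activity.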

Chain of Cytochrome P450 2C19 (P33261 whole entry): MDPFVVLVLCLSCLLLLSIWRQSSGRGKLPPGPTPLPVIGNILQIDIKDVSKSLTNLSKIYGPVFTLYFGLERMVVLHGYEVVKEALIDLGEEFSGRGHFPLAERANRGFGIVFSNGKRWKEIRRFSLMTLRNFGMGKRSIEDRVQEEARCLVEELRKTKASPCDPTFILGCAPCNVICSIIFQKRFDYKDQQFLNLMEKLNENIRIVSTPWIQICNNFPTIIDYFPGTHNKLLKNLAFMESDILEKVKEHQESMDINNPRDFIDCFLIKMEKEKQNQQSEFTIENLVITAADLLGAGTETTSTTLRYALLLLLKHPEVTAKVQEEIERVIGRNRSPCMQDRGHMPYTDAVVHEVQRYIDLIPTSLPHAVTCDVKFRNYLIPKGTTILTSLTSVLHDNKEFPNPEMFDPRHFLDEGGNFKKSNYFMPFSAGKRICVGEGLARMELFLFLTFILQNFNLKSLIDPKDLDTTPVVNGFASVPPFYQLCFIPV
Chain of Cytochrome P450 3A4 (P08684 whole entry): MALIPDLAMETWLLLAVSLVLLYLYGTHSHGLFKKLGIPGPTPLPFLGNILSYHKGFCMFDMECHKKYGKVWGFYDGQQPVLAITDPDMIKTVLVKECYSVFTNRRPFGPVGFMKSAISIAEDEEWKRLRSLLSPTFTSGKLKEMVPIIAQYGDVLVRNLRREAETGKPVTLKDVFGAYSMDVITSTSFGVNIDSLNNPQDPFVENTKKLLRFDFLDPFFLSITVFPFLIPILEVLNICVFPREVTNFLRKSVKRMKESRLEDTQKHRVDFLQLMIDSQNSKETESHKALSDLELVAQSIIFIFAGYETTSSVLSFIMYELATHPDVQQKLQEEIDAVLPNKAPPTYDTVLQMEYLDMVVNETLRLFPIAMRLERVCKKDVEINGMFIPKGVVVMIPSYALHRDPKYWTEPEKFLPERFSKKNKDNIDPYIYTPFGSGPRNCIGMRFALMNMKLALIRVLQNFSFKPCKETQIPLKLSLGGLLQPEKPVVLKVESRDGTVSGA
Chain of Cytochrome P450 2C8 (P10632 whole entry, canonical isoform): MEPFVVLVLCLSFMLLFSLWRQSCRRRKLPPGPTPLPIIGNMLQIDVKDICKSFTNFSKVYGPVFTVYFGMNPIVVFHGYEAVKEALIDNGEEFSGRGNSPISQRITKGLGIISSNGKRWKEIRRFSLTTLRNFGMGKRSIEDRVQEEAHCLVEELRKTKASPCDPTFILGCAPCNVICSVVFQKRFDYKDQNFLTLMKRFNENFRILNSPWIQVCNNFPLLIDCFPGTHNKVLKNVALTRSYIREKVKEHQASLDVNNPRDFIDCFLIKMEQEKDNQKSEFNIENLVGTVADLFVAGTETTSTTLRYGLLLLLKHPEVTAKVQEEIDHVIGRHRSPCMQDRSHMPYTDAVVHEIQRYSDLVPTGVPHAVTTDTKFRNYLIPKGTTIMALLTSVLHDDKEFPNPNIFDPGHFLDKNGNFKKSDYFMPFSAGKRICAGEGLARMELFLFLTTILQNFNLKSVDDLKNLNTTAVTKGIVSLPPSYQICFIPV
Chain of Cytochrome P450 3A5 (P20815 whole entry): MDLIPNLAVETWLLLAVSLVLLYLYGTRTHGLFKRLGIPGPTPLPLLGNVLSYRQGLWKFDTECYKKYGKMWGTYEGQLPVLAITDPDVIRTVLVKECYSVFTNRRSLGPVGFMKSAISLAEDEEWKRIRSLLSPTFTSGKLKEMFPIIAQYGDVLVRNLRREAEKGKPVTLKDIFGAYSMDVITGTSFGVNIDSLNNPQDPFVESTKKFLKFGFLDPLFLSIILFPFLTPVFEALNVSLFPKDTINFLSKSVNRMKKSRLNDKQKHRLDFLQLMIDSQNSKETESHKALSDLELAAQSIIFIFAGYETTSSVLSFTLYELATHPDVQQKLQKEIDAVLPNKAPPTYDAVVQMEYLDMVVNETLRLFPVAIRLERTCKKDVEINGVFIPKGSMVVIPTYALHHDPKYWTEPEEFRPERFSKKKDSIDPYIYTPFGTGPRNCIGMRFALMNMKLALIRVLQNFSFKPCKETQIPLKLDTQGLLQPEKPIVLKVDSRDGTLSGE

IC50 [1]: 78 µM
IC50 [2]: 77 µM
IC50 [3]: 690 nM
Ki [4]: 1200 nM
Compound: Cc1ccc(-c2c(-c3nn(C)c4ncnc(N5CC[C@H](N6CCCCC6)C5)c34)cnn2C)cc1
